Data from ChEMBL document CHEMBL3259519, “Targeting triple-negative breast cancer cells with 6,7-bis(hydroxymethyl)-1H,3H-pyrrolo[1,2-c]thiazoles” (Eur J Med Chem, 2014).

Columns and labels:
Assay type in all cases: functional, cell-based
HCC1806 [1] = assay: Antiproliferative activity against ER, PR, HER2-deficient human HCC1806 cells as growth inhibition after 24 hrs by MTT assay; conditions: HCC1806, 24 h
In short: (§1)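 Cells were seeded at 2x10^4/well and left to attach overnight. Compounds in DMSO were diluted in medium and applied for 24, 48, 72 or 96 h. Cells were then PBS-washed and given 0.5 mg/mL MTT (pH 7.4) at 37 °C for 4 h. Formazan was dissolved in acid isopropanol. IC50 came from dose-response curves by exponential decay fitting (r2>0.9), with 95% CI.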

HCC1806 [2] = assay: Antiproliferative activity against ER, PR, HER2-deficient human HCC1806 cells as growth inhibition after 48 hrs by MTT assay; conditions: HCC1806, 48 h; in short: as §1
HCC1806 [3] = assay: Antiproliferative activity against ER, PR, HER2-deficient human HCC1806 cells as growth inhibition after 72 hrs by MTT assay; conditions: HCC1806, 72 h; in short: as §1
HCC1806 [4] = assay: Antiproliferative activity against ER, PR, HER2-deficient human HCC1806 cells as growth inhibition after 96 hrs by MTT assay; conditions: HCC1806, 96 h; in short: as §1
HCC1954 [5] = assay: Antiproliferative activity against human HCC1954 cells expressing HER2 assessed as growth inhibition after 24 hrs by MTT assay; conditions: HCC1954, 24 h; in short: as §1
HCC1954 [6] = assay: Antiproliferative activity against human HCC1954 cells expressing HER2 assessed as growth inhibition after 48 hrs by MTT assay; conditions: HCC1954, 48 h; in short: as §1
HCC1954 [7] = assay: Antiproliferative activity against human HCC1954 cells expressing HER2 assessed as growth inhibition after 72 hrs by MTT assay; conditions: HCC1954, 72 h; in short: as §1
HCC1954 [8] = assay: Antiproliferative activity against human HCC1954 cells expressing HER2 assessed as growth inhibition after 96 hrs by MTT assay; conditions: HCC1954, 96 h; in short: as §1
MCF7 [9] = assay: Antiproliferative activity against human MCF7 cells expressing ER and BRCA2 assessed as growth inhibition after 24 hrs by MTT assay; conditions: MCF7, 24 h; in short: as §1
MCF7 [10] = assay: Antiproliferative activity against human MCF7 cells expressing ER and BRCA2 assessed as growth inhibition after 48 hrs by MTT assay; conditions: MCF7, 48 h; in short: as §1
MCF7 [11] = assay: Antiproliferative activity against human MCF7 cells expressing ER and BRCA2 assessed as growth inhibition after 72 hrs by MTT assay; conditions: MCF7, 72 h; in short: as §1
MCF7 [12] = assay: Antiproliferative activity against human MCF7 cells expressing ER and BRCA2 assessed as growth inhibition after 96 hrs by MTT assay; conditions: MCF7, 96 h; in short: as §1

SMILES | IC50 (HCC1806 [1]) [µM] | IC50 (HCC1806 [2]) [µM] | IC50 (HCC1806 [3]) [µM] | IC50 (HCC1806 [4]) [µM] | IC50 (HCC1954 [5]) [µM] | IC50 (HCC1954 [6]) [µM] | IC50 (HCC1954 [7]) [µM] | IC50 (HCC1954 [8]) [µM] | IC50 (MCF7 [9]) [µM] | IC50 (MCF7 [10]) [µM] | IC50 (MCF7 [11]) [µM] | IC50 (MCF7 [12]) [µM]
Cc1c(CO)c(CO)c2n1[C@H](c1ccccc1)SC2 | > 100 | 63.1 | 78.5 | 28.7 | > 100 | 56.8 | 14.8 | 11.8 |  |  |  | 
Cc1c(CO)c(CO)c2n1[C@H](c1ccccc1)SC2(C)C | > 100 | 41.7 | 26.9 | 21.3 | 99.5 | 69 | 55.9 | 33.5 | > 100 | > 100 | > 100 | > 100
